Among the data in publication PMC3037833 (Angewandte Chemie (International ed. in English), 2010) are Ki and Kd values, retold here.

Assay [1] addresses T1, N1P1 (NHERF1 PDZ domain 1) (Homo sapiens, UniProt O14745).
T1 sequence (O14745 14-94 limits assumed): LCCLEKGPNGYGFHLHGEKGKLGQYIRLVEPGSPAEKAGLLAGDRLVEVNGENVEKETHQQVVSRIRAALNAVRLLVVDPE
Briefly: Fluorescence polarization. In kind it is binding. An outline of the steps:
(§1)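 Test peptides were assayed by fluorescence polarization inhibition for binding to the isolated PDZ domain; the same format was applied across the five CFTR-associated PDZ domains.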

The target in assay [2] is T2, N1P2 (NHERF1 PDZ domain 2) (Homo sapiens, UniProt O14745).
T2 sequence (O14745 154-234 limits assumed): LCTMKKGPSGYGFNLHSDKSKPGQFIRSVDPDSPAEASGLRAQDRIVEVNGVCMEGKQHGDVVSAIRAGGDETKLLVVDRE
Put plainly: Fluorescence polarization. Format: binding. The method, boiled down:
as §1

For assay [3], the target named is N2P1 (NHERF2 PDZ domain 1) (Homo sapiens, UniProt Q15599). Briefly: Fluorescence polarization. Format: binding.
Assay [4] addresses N2P2 (NHERF2 PDZ domain 2) (Homo sapiens, UniProt Q15599). Put plainly: Fluorescence polarization. In kind it is binding.
A further assay addresses T3, F*-iCAL36.
T3 chain: fluorescein-ANSRWPTSII
Briefly: fluorescence polarization.

In a further assay the target is T4, SSR510 (Homo sapiens).
T4 chain: ANGLMQTSKL
Put plainly: fluorescence polarization competition.

In another assay the target is T5, iCAL3610.
T5 chain: ANSRWPTSII
Put plainly: fluorescence polarization competition.

A further assay addresses T6, SSR56 (Homo sapiens, N-terminal cysteine on peptide).
T6 chain: MQTSKL
Put plainly: fluorescence polarization competition.

The next assay concerns the target T7, iCAL366 (N-terminal cysteine on peptide).
T7 chain: WPTSII
Put plainly: fluorescence polarization competition.

Another assay concerns the target T8, iCAL368.
T8 chain: SRWPTSII
Briefly: fluorescence polarization competition.

The target of a further assay is T9, iCAL056 (N-terminal cysteine on peptide).
T9 chain: MQTSKI
Briefly: fluorescence polarization competition.

In the next assay the target is T10, iCAL356 (N-terminal cysteine on peptide).
T10 chain: WQTSII
Briefly: fluorescence polarization competition.

The target in the next assay is T11, iCAL066 (N-terminal cysteine on peptide).
T11 chain: MQTSII
Put plainly: fluorescence polarization competition.

In the next assay the target is T12, CFTR10 (Homo sapiens).
T12 chain: TEEEVQDTRL
Briefly: fluorescence polarization competition.

Where two headings read alike, the source gives them in different places. No end group written: not given here.

On to `CC(C)C[C@H](NC(=O)[C@H](CCCNC(=N)N)NC(=O)[C@@H](NC(=O)[C@H](CC(=O)O)NC(=O)[C@H](CCC(N)=O)NC(=O)[C@@H](NC(=O)[C@H](CCC(=O)O)NC(=O)[C@H](CCC(=O)O)NC(=O)[C@H](CCC(=O)O)NC(=O)[C@@H](N)[C@@H](C)O)C(C)C)[C@@H](C)O)C(=O)O` [CFTR10, reference compound], for which the results for the Ki in [1] (SD) and in assay [2] (SD) were 0.45 ± 0.02 µM and 1.9 ± 0.1 µM, respectively.
Take `CSCC[C@H](NC(=O)[C@H](CC(C)C)NC(=O)CNC(=O)[C@H](CC(N)=O)NC(=O)[C@H](C)N)C(=O)N[C@@H](CCC(N)=O)C(=O)N[C@H](C(=O)N[C@@H](CO)C(=O)N[C@@H](CCCCN)C(=O)N[C@@H](CC(C)C)C(=O)O)[C@@H](C)O` [SSR5_10, reference compound]: the Ki was found to be 24.5 ± 1.9 µM in assay [1] (SD), 130 ± 48 µM in assay [2] (SD), 38.6 ± 7.7 µM in assay [3] (SD) and 19.8 ± 2.7 µM in assay [4] (SD).
For `CC[C@H](C)[C@H](NC(=O)[C@@H](NC(=O)[C@H](CO)NC(=O)[C@@H](NC(=O)[C@@H]1CCCN1C(=O)[C@H](Cc1c[nH]c2ccccc12)NC(=O)[C@H](CCCNC(=N)N)NC(=O)[C@H](CO)NC(=O)[C@H](CC(N)=O)NC(=O)[C@H](C)N)[C@@H](C)O)[C@@H](C)CC)C(=O)O` [iCAL36_10], the Ki was over 5000 µM in assay [1], over 5000 µM in [2], over 5000 µM in assay [3] and over 3000 µM in [4].
For the molecule SRWPTSII [iCAL36_8], the Ki is over 5000 µM in [1], over 5000 µM in [2], 516 ± 183 µM in assay [3] (SD) and 433 ± 154 µM in assay [4] (SD).

B1: NHERF2 PDZ2 (protein)
chain: LRPRLCHLRKGPQGYGFNLHSDKSRPGQYIRSVDPGSPAARSGLRAQDRLIEVNGQNVEGLRHAEVVASIKAREDEARLLVVDPETD
For the molecule B1, in the assay with F*-iCAL36, the Kd is over 1000 µM. Moreover, the Ki with SSR510 was 19.8 µM; with iCAL3610 it was over 3000 µM; with SSR56, 10 µM; with iCAL366, over 5000 µM; with iCAL368 it was 433 µM; with iCAL056, 109 µM. Moreover, the values for the Ki with iCAL356, with iCAL066 and with CFTR10 were 246 µM, 166 µM and 0.1 µM, respectively.

B2: NHERF1 PDZ2 (protein)
chain: RPRLCTMKKGPSGYGFNLHSDKSKPGQFIRSVDPDSPAEASGLRAQDRIVEVNGVCMEGKQHGDVVSAIRAGGDETKLLVVDRETDE
In the assay with F*-iCAL36, B2 displayed a Kd of over 1000 µM. The Ki was 130 µM with SSR510; over 5000 µM with iCAL3610; 50.2 µM with SSR56; over 5000 µM with iCAL366; over 5000 µM with iCAL368; 1700 µM with iCAL056. Moreover, the figures for the Ki with iCAL356, with iCAL066 and with CFTR10 were over 5000 µM, 2400 µM and 1.9 µM, respectively.

B3: NHERF1 PDZ1 (protein)
chain: LPRLCCLEKGPNGYGFHLHGEKGKLGQYIRLVEPGSPAEKAGLLAGDRLVEVNGENVEKETHQQVVSRIRAALNAVRLLVVDPETDE
As to B3, the Kd in the assay with F*-iCAL36 is over 1000 µM. Also, the inhibition constant (Ki) in the assay with SSR510 was 24.5 µM; with iCAL3610, over 5000 µM; in the assay with SSR56, 19.3 µM; with iCAL366, over 5000 µM; with iCAL368, over 5000 µM; with iCAL056 it was 914 µM. The figures for the Ki with iCAL356, in the assay with iCAL066 and in the assay with CFTR10 were 430 µM, 245 µM and 0.45 µM, respectively.

B4: NHERF2 PDZ1 (protein)
chain: RPRLCRLVRGEQGYGFHLHGEKGRRGQFIRRVEPGSPAEAAALRAGDRLVEVNGVNVEGETHHQVVQRIKAVEGQTRLLVVDQETD
With B4, the Kd in the assay with F*-iCAL36 is over 1000 µM. Besides, the Ki in the assay with SSR510 is 38.6 µM; with iCAL3610, over 5000 µM; in the assay with SSR56 it was 31.7 µM; with iCAL366 it was over 5000 µM; in the assay with iCAL368, 516 µM; in the assay with iCAL056, 806 µM. Also, the Ki was found to be 496 µM with iCAL356, 245 µM with iCAL066 and 1.1 µM in the assay with CFTR10.
